Source: PubChem BioAssay AID588627 (Johns Hopkins Ion Channel Center, 2011)
Out of some 310,000 compounds screened, about 1,400 (0.45%) were called active.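 How the source made its calls: active means calcium response B-score plate-corrected fluorescence ratio at least 3 library SD, with starting fluorescence B-score inside 5 SD; inactive means the rest.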 Shown is part of a subset that was picked to be rich in actives.

These molecules were tested against Mas-related G-protein coupled receptor member X1 (Homo sapiens) (UniProt Q96LB2) (assay: MrgX1 activation via calcium signaling – HEK293 cells, Fluo-4 calcium flux, primary screen (AID 588627;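 on B-score: B-score of the peak-minus-trough calcium fluorescence change over baseline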)). Details: Fluo-4 calcium fluorescence, agonist mode, at 10 µM; stronger effect = higher value.
Procedure, shortened: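 times = overnight plating, then 30 min 37 °C plus 30 min room-temperature dye loading | assay system = stable human MrgX1 HEK293 cell line | input = fifteen thousand cells per well | signal = kinetic calcium dye fluorescence, Fluo-4 NW | dosing = compound delivered in addition one of three | read-out = B-scored fluorescence response ratio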

Sequence of Mas-related G-protein coupled receptor member X1 (Homo sapiens) (Q96LB2 whole entry, looked up): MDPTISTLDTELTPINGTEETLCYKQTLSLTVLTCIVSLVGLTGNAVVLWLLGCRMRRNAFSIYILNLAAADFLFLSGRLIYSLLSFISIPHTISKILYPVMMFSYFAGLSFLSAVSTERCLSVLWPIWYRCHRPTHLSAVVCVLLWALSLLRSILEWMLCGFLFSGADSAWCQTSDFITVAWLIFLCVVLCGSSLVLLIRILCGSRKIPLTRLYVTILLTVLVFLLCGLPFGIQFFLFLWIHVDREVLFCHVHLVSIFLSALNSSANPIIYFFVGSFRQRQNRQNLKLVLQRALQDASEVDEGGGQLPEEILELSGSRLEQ

B-score, inactive:
Cc1ccc(-c2nn(-c3ccccc3)cc2/C=C2\SC(=S)N(CCCCCC(=O)O)C2=O)o1
Cc1cc(C)cc(NC(=O)c2cccc(NC(=O)C3C4CC5OC(=O)C3C5C4)c2)c1 (stereo unspecified)
O=C(Nc1cccc(F)c1)c1coc(=O)c(Br)c1
COCCNC(=O)C(c1ccc(O)cc1)N(C(=O)CCC(=O)Nc1nccs1)c1ccc(C)cc1 (stereo unspecified)
CCn1c(SCc2ccccc2)nc2c(c1=O)SCC2
c1ccc2c(CSCc3nc4ccccc4[nH]3)cccc2c1
O=C(CCN1CCN(C/C=C/c2ccccc2)CC1)Nc1ccccc1Cl
N#Cc1cc([N+](=O)[O-])ccc1NCC1CCCO1 (stereo unspecified)
Cc1ccc(NC(=O)COC(=O)C2C3CC4OC(=O)C2C4C3)cc1Cl (stereo unspecified)
CN(Cc1nc2ccccc2c(=O)[nH]1)Cc1cc(=O)oc2ccc3ccccc3c12
Nc1ccccc1SCc1cc([N+](=O)[O-])cc2c1OCOC2
COc1ccc(N2CC(C)Cn3c2nc2c3c(=O)n(Cc3ccccc3F)c(=O)n2C)c(OC)c1 (stereo unspecified)
CN(C)c1ccnc2sc(C(=O)c3ccccc3)c(N)c12
OCCN(Cc1ccccc1)Cc1ccc(Cl)cc1
COc1cc(/C=C(\C#N)c2nc3c(s2)CC(C)CC3)ccc1O (stereo unspecified)
Cc1ccc2c(c1)C1CN(C)CCC1N2S(=O)(=O)c1ccc(Oc2ccc([N+](=O)[O-])cc2)cc1 (stereo unspecified)
CCCCN1C(=O)/C(=C2/C=CC=CN2C)SC1=S
Cc1nc2ccccn2c(=O)c1NC(=O)c1cccs1
CCS(=O)(=O)c1cc([N+](=O)[O-])c(Sc2ccccc2N)s1
COCCNC(=O)C1CCN(C(=O)C2CC(=O)N(c3ccc(C)cc3)C2)CC1 (stereo unspecified)
COc1ccc(OC)c(C(=O)c2coc3ccc(OC)cc23)c1
COc1ccnc(Oc2ccccc2)n1
CN(CCOc1ccc(Br)cc1)CC(=O)Nc1cccc(S(=O)(=O)NC2=NCCC2)c1
O=C(N/C(=C/c1ccc(Cl)cc1)C(=O)N1CCCCC1)c1ccco1
CCN(CC)S(=O)(=O)c1ccc(N2CC(C(=O)NCc3cccnc3)CC2=O)cc1 (stereo unspecified)
Cc1ccc(CSCC(=O)N(C)CC(=O)Nc2cccc(F)c2)cc1
CCCC[C@@H]1CN=C(N)N1CCCC
CCc1noc(C)c1C(=O)NNC(=O)c1ccc(F)cc1
Cc1onc(-c2ccccc2)c1C(=O)Nc1ccccc1C#N
COc1cc(/C=C2/SC(=S)N(Cc3ccccc3)C2=O)cc(OC)c1O
Cc1ccc(CNC(=O)CCC(=O)N2CC(C)Sc3ccccc32)cc1 (stereo unspecified)
COc1ccc(-c2nc(CN3CCN(c4ncccn4)CC3)c(C)o2)cc1C
N/C(=N\OC(=O)CCCC(=O)O)c1ncc(C(F)(F)F)cc1Cl
Cc1ccc(S(=O)(=O)NC2CCCCCC2)cc1C(N)=O
CCCc1[nH]nc2c1C(C1CC=CCC1)C(C#N)=C(N)O2 (stereo unspecified)
C#CCOc1ccc(/C=C2/C(=O)NN(c3ccccc3)C2=O)cc1OC
O=C(Nc1ccc(Cl)cc1)C1c2cccc[n+]2CC(=O)N1Cc1ccc2c(c1)OCO2 (stereo unspecified)
CN1CCN(/N=C/c2ccc(C#N)cc2)CC1
COc1ccc(C(=O)NNC(=S)NC(=O)c2ccccc2[N+](=O)[O-])cc1
CC(=O)Nc1nc2c(s1)C(=O)NCC(C)(C)C2
Cc1cc(C)cc(C(=O)NC(=S)Nc2ccc3[nH]c(=O)[nH]c3c2)c1
O=C(NCCN1CCOCC1)c1cc(-c2cccs2)nc2ccccc12
COc1ccc(CCNC(=O)C(=O)NCC2OCCN2S(=O)(=O)c2ccc(F)cc2)cc1OC (stereo unspecified)
C/C=C/c1ccc(OCC(=O)OCC(=O)Nc2c(C)nn(-c3ccccc3)c2C)c(OC)c1
CCOCCCNC(=S)Nc1ccc2nc(N3CCN(CC)CC3)cc(C)c2c1
CN(CC(=O)Nc1cccc(F)c1)C(=O)C1CSC2(C)CCC(=O)N12 (stereo unspecified)
Cc1ccc(NS(=O)(=O)c2cc3c(cc2C)NC(=O)CO3)cc1
Cn1c(=O)c2cc(S(=O)(=O)NCCC(=O)Nc3ccc(F)cc3F)ccc2n(C)c1=O
COc1ccc(-c2cc(C(=O)NC(Cc3c[nH]c4ccccc34)C(=O)O)c(C)o2)cc1OC (stereo unspecified)
Cc1nc2sc(C(=O)c3ccccc3)c(N)c2c2c1CCCC2
Cc1ccc(NS(=O)(=O)c2cccs2)cc1S(=O)(=O)N1CCCCCC1
C=CCC1=C/C(=C\c2c(N)n3nc(CC(=O)N4CCOCC4)sc3nc2=O)C=C(OC)C1=O
O=C1CCCc2c1nc(-c1cccc(Cl)c1)n2O
O=C(/C=C/c1ccc(Cl)c([N+](=O)[O-])c1)c1cccnc1
Cc1c(C)c2c(OCC(=O)NCCCO)cc3c(c2oc1=O)CCC(C)(C)O3
O=C(COC(=O)/C=C/c1cccc(Cl)c1)NCCc1ccccc1
CC(=O)c1c(O)cc2n(c1=O)-c1ccc(Cl)cc1C2(C)C
O=C(NCCCN1CCN(c2ccc(F)cc2)CC1)Nc1ccc([N+](=O)[O-])cc1
O=C(CN1C(=O)NC2(CCCCC2)C1=O)NCCc1c[nH]c2ccccc12
COC(=O)CNC(c1ccccc1Cl)c1cc(Br)ccc1NC(=O)CCN1CCOCC1 (stereo unspecified)
CN(C)/N=C/c1cc(Cl)cc([N+](=O)[O-])c1O
CC1CN(C(=O)COC(=O)c2cccc(NS(=O)(=O)c3ccccc3)c2)CC(C)O1 (stereo unspecified)
S=C1Nc2cc(Cl)ccc2Sc2ccccc21
Cc1cccc(-c2nc3ccccc3c(=O)n2NC(=O)Cc2ccc(Cl)cc2)c1
Cc1nnsc1C(=O)N/N=C/c1ccccc1Cl
OC(C#CCN1CCOCC1)(c1ccccc1)C1CCCCC1 (stereo unspecified)
COc1cc(/C=C2/C(=O)NN(c3ccc(F)cc3)C2=O)cc([N+](=O)[O-])c1O
CCn1c(CC(=O)Nc2ccccc2)nnc1SCC(=O)N1CCOCC1
O=C(c1cc(C(=O)N2CCN(c3ccc(F)cc3)CC2)cc([N+](=O)[O-])c1)N1CCN(c2ccc(F)cc2)CC1
Cc1ccc(NC(=O)c2ccn(C(=O)Nc3ccccc3)n2)c(C)c1
Cc1cccc(-c2nc3c(c(SCC(=O)N4CCOCC4)n2)CCCC3)c1
CCN(CC)C(=O)C(=O)Nc1cccc(Br)c1
CC1CCCN(S(=O)(=O)c2ccc(C(=O)Nc3nnc(-c4ccncc4)o3)cc2)C1 (stereo unspecified)
CCS(=O)(=O)n1nc(-c2ccc(OC)cc2)nc1SC
O=C(NCc1cccnc1)c1cnc2ccccc2n1
CN(Cc1ccccc1)C(=O)CCc1ccccc1
Cc1n[nH]c(=O)c2c1nnn2Cc1ccc(F)cc1
COc1ccc(CNc2ccc3c(c2)CCC3)cc1OC
COCCCNC(=O)CN1C(=O)CSc2ccc(S(=O)(=O)N3CCOCC3)cc21
CCC(C)c1ccccc1N1CC(C(=O)N2CCN(S(=O)(=O)c3ccc(F)cc3)CC2)CC1=O (stereo unspecified)
C/C(=C\c1ccco1)C1Nc2cccc3cccc(c23)N1

B-score, active:
CN1CCN(/N=C/c2ccc(-c3ccc([N+](=O)[O-])cc3)o2)CC1 31.5
CN(C(=O)CN(CCO)CC(=O)N(C)C(C)(C)Cc1ccccc1)C(C)(C)Cc1ccccc1 44.7
COC1=C/C(=C/c2c(N)n3nc(CC(=O)N4CCOCC4)sc3nc2=O)C=CC1=O 34.8
Cc1cc2oc3ccc(NCCC4CCCN4C)cc3c(=O)c2cc1C (stereo unspecified) 27.5
Nc1ccccc1SC(C[N+](=O)[O-])c1ccccc1 (stereo unspecified) 28.1
Cc1nc(C)c(-c2csc(NCCc3ccccc3)n2)s1 32.5
CC(C[N+](C)(C)C)OC(N)=O (stereo unspecified) 36.5
O=C(CCN1CCc2ccccc2C(O)(c2ccccc2)C1)c1ccc2c(c1)OCCO2 (stereo unspecified) 29.6
COc1cc(OC)cc(C(=O)N[C@H](C(=O)OCC(=O)NC(C)c2ccccc2)C(C)C)c1 (stereo partly specified) 36
CNCC(O)c1ccc(O)c(O)c1 (stereo unspecified) 46.8
Cc1ccnc(-n2sc3ccccc3c2=O)n1 37
CC(C)(C)Nc1c(-c2cccs2)nc2ccccn12 44.8
CCOC(=O)c1[nH]c2ccc(C)cc2c1N=C(C)N(C)C 44.7
CC(=O)OC(C)C[N+](C)(C)C (stereo unspecified) 119
O=C1C(=O)N(c2ccccc2)c2ccccc21 29.6
CCN1/C(=C/c2ccc3ccc(C)cc3[n+]2CC)Sc2ccccc21 123
CC[n+]1cc(C)ccc1/C=C/c1ccc(N(C)C)cc1 27.3
COc1cc(/C=C2/C(=O)NN(c3cccc(Cl)c3)C2=O)cc(Br)c1O 45.3
C#CCOCCOCCOCCNc1nc(N2CCN(C(=O)CCCCCCCCCCNC(=O)[C@H](CCCCN)n3cc(C)nn3)CC2)nc(N2CCN(C(=O)CCCCCCCCCCNC(=O)[C@H](CO)n3cc(CCCSC)nn3)CC2)n1 29.2
CC1(C(=O)O)CCC(C(=O)Nc2ccc(Cl)c(Cl)c2)C1(C)C (stereo unspecified) 30.1
